High-throughput results (PubChem)
KLK5 inh: kallikrein 5 (human) inhibition; recombinant hK5, fluorogenic AMC substrate cleavage; Q9Y337; 210,000 tested, 0.59% active; AID 873; inhibition, % at 5 µM;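 active means inhibition of 40% or more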;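 further: 0% = enzyme controls without compound and 100% = no-enzyme blanks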
EP2 mod: modulates human prostaglandin E2 receptor EP2 signaling; AID 940; induction, % at 25 µM; 260,000 tested, 0.83% active; P43116; EP2-expressing cells, cAMP HTRF FRET, PGE2 co-stimulation;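 active means compounds whose cAMP rise, as percent of the full-agonist control response, exceeds 60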;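 further: rat C6 glioma line stably carrying human EP2 under a CMV promoter; the protocol text gives 20 µM as final concentration; 100% = response of wells given 1 µM PGE2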
PGE2 EP2 inh: inhibitors of human EP2 prostaglandin E2 receptor; P43116; C6 glioma cells expressing human EP2, cAMP TR-FRET; cells stimulated with saturating PGE2; inhibition, % at 25 µM; 260,000 tested, 0.52% active; AID 1422;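 active means percent inhibition above 40 after rounding to a whole number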;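 further: rat C6 glioma host cells with rolipram phosphodiesterase inhibitor present; the protocol text gives 20 µM as final concentration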
thrombin 1536: blocks human thrombin protease activity; P00734; alpha-thrombin, Boc-VPR-AMC fluorogenic substrate cleavage; inhibition, % at 5 µM; 220,000 tested, 0.26% active;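 active means inhibition at or above 40%; inactive means inhibition below 40%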;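 further: 0% = enzyme with no compound and 100% = wells without enzyme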
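Material: human alpha-thrombin enzyme / Medium: pH 7.5 Tris (50 mM) with NaCl 150 mM, Tween 20 0.05% / Compound: single-point dosing at 5 µM, 0.2% DMSO / Incubation: enzyme reaction carried out at room temperature / Detection: AMC fluorescence, 355/460 nm / Read-out basis: percent inhibition scaled between no-compound controls and no-enzyme blanks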
FXIa inh: blocks human coagulation factor XIa protease activity; P03951; 220,000 tested, 0.14% active; purified FXIa, Boc-Glu-Ala-Arg-AMC fluorogenic substrate; inhibition, % at 5 µM;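 active means inhibition of at least 40%; inactive means inhibition below 40%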;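 further: fluorescence of freed AMC excited at 355 nm; 0% = enzyme without compound and 100% = no enzyme blank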
Target sequence (P03951 19-387 limits assumed): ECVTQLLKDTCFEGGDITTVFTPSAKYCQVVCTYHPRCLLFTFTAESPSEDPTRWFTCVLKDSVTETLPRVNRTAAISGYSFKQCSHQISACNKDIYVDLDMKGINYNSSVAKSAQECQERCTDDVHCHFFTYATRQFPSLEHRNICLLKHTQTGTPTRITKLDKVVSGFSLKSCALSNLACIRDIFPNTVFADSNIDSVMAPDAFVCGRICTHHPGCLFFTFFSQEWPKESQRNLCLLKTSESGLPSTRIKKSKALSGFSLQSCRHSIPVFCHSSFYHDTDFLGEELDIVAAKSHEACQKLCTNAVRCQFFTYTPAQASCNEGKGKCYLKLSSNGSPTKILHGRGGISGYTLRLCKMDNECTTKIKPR
Target sequence (P03951 388-625 limits assumed): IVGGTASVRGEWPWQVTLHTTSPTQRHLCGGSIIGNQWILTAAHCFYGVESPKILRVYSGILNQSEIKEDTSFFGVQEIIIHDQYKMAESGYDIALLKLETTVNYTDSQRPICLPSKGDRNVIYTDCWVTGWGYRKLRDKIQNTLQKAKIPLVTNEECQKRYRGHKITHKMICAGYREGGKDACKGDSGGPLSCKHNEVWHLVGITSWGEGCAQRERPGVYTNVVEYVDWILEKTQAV
FXIIa inh: inhibitors of human coagulation factor XIIa; P00748; purified FXIIa, Boc-QGR-AMC fluorogenic substrate, 2 h; inhibition, % at 5 µM; 220,000 tested, 0.3% active; in the data active means inhibition above about 40%;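 further: 0% = enzyme with no compound and 100% = blank without enzyme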
An asterisk follows results filed as active; nt = not tested or not shown. An excerpt weighted towards active compounds, which were near 2.1% of everything screened.

SMILES | KLK5 inh | EP2 mod | PGE2 EP2 inh | thrombin 1536 | FXIa inh | FXIIa inh
O=C(Nc1cccc2ccccc12)N1CCCCC1 | nt | 13.7 | 16.1 | nt | nt | nt
COc1cc(/C=C(/C#N)C(=O)c2c(C)[nH]c3ccccc23)ccc1OCC#N | 42.1* | 2.6 | 3.6 | 13.9 | 21.6 | 25.1
CCOC(=O)c1sc2ncn(/N=C/c3ccc(O)cc3)c(=O)c2c1C | 27.3 | -32.4 | 14.0 | 25.0 | 49.1* | 26.5
COc1ccc(NC(=O)N(Cc2ccccc2)Cc2cc3ccc(C)c(C)c3[nH]c2=O)cc1 | nt | 1.8 | 7.3 | nt | nt | nt
CCN(Cc1ccccc1)C(c1cccs1)c1nnnn1C1CCCCC1 (stereo not given) | 16.9 | 30.6 | 10.2 | -5.5 | 3.1 | 9.8
COCCNC(=O)COC(=O)c1cccs1 | nt | -1.1 | 10.4 | nt | nt | nt
COC1=CC(=O)C=C(OC)C1=O | nt | -24.1 | 74.6* | nt | nt | nt
Cc1ccc(C)c(S(=O)(=O)N2CCCOC2CNC(=O)C(=O)NCc2cccnc2)c1 (stereo not given) | 42.8* | 10.0 | 2.6 | 12.6 | -7.7 | 34.1
c1ccc([C@H](c2cccc3c2ccc2ccccc23)[C@H](c2ccccc2)c2cccc3c2ccc2ccccc23)cc1 | nt | 8.2 | 40.6* | nt | nt | nt
Oc1ccc(NCc2ccccc2OCc2ccccc2F)cc1 | -2.7 | 30.3 | 16.9 | -0.6 | -2.9 | 12.7
CCOc1ccccc1CNc1ccc(O)cc1 | -21.6 | 21.8 | 6.7 | -2.2 | -11.1 | -4.8
Cc1ccc(C(=O)Cn2nc(C)c([N+](=O)[O-])c2C)c(C)c1 | 4.2 | 11.7 | 8.0 | -4.0 | -1.8 | 11.7
O=C(NCCc1nc2ccccc2[nH]1)c1ccco1 | 52.0* | -28.0 | 7.8 | 20.1 | 19.9 | 14.5
Cc1ccc(CSc2ncnc3c2cnn3Cc2ccccc2)cc1 | -13.3 | 42.8 | 2.3 | -12.0 | 0.9 | 3.4
CCOC(=O)CCCCC(=O)c1[nH]c(=O)[nH]c1C[n+]1ccccc1 | -3.9 | 13.7 | 3.5 | 2.9 | 0.9 | 6.1
CC1=C(C#N)c2nc(N)c(C#N)c(C)c2/C1=C\c1ccc(Cl)cc1 | nt | -97.8 | 33.0 | nt | nt | nt
CCOC(=O)CSc1nnc(-c2ccco2)n1-c1ccc(C)cc1 | 45.4* | 23.2 | 6.2 | 28.5 | 1.3 | 1.6
Cc1cccc(Cn2c(SCCO)nc3c2c(=O)[nH]c(=O)n3C)c1 | nt | 0.4 | 9.7 | nt | nt | nt
CC1CC(=O)c2c(cc3c(-c4c(O)cc(O)c5c(O)c6c(cc45)OC(C)CC6=O)c(O)cc(O)c3c2O)O1 (stereo not given) | -2.2 | -17.4 | 76.8* | 5.8 | 8.4 | 13.6
Cc1ccc(/C=C/C(=O)NC(=S)Nc2ccc(S(=O)(=O)Nc3cc(C)on3)cc2)cc1 | nt | -111.3 | 83.0* | nt | nt | nt
O=C(c1cc2ccccc2s1)N1CCOCC1 | -1.6 | 10.8 | 9.0 | -6.5 | 3.1 | 7.1
COC(=O)c1[nH]c(C)c(/C(O)=C2\C(=O)C(=O)N(CCN(C)C)C2c2cccc(OC)c2OC)c1C (stereo not given) | 56.1* | -0.8 | nt | 10.9 | 5.2 | 43.9*
C=CCNC(=O)c1c(NC(=O)COc2ccccc2C)sc2c1CCCC2 | nt | -14.4 | 3.4 | nt | nt | nt
CCOC(=O)/C(=N\Nc1cccc(C(F)(F)F)c1)N1CCOCC1 | 52.0* | 19.1 | 2.5 | 2.6 | 29.0 | 24.4
O=C(Nc1cccc(NC(=O)c2cccc3c(Br)cccc23)c1)c1ccco1 | nt | -44.5 | 10.0 | nt | nt | nt
SMILES | KLK5 inh | EP2 mod | PGE2 EP2 inh | thrombin 1536 | FXIa inh | FXIIa inh
O=C(Nc1ccccc1N1CCOCC1)c1ccc2nc[nH]c2c1 | 14.4 | -12.6 | 0.5 | 56.5* | 5.4 | 11.7
COc1ccc(/C=N/NC(=O)c2ccc(CN3C(=O)c4cccc5cccc3c45)cc2)cc1O | nt | -41.7 | 9.1 | 0.0 | 4.2 | 11.6
CCOc1ccc(NC(=O)CSC2=NCCN2)cc1 | 47.3* | -26.2 | 4.2 | 4.7 | 10.0 | 13.1
CC1OC(O[C@H]2CC[C@]3(C)C4C=C[C@]56OC[C@@]7(CC[C@@H](C)[C@H](C)C75)[C@H](O)C[C@@]6(C)[C@]4(C)CC[C@H]3C2(C)C)C(OC2OC(CO)C(O)C(O)C2OC2OCC(O)C(O)C2O)C(O)C1O (stereo not given in full) | -0.4 | -15.3 | nt | 55.2* | -0.2 | 4.2
CCOc1ccc(/C=c2\sc3nc(-c4ccco4)nn3c2=O)cc1OCC | 29.4 | 75.1* | 8.1 | 22.6 | 2.6 | 8.6
Oc1ccc(Cc2nccc3cc(O)c(O)cc23)cc1O | nt | -8.4 | 52.9* | nt | nt | nt
CC1=C(C#N)c2nc(N)c(C#N)c(C)c2/C1=C\c1cccc(Cl)c1 | nt | -144.3 | 50.3* | nt | nt | nt
